This is an account of results in paper PMC3578163 (Chemical research in toxicology, 2013).

Molecules are shown by their SMILES. Where two headings read alike, the source gives them in different places.

As a reminder, the IC50 is the concentration that gives 50% inhibition. The term Kd denotes the equilibrium constant for the complex coming apart. The term kcat denotes the maximal rate divided by the concentration of active sites.

Assay [1] addresses T1, hpol η^1–437 (Homo sapiens, UniProt Q9Y253).
T1 sequence (Q9Y253 1-437): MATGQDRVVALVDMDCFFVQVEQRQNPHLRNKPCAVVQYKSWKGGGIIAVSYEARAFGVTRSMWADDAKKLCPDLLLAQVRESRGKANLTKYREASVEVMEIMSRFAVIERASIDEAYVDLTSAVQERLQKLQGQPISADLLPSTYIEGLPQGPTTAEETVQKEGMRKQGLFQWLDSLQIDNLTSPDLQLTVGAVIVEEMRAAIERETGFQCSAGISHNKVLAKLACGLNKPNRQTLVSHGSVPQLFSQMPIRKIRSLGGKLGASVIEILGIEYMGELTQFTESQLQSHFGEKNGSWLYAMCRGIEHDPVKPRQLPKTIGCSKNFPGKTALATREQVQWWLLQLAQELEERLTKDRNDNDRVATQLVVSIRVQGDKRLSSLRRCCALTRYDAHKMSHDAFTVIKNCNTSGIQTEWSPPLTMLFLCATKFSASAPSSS
Briefly: polymerase-catalyzed primer extension. The settings on record: read-out: IC50 for inhibition of DNA polymerase activity; all four dNTPs 0.25 mM, MgCl2 5 mM; 20 nM enzyme, 200 nM DNA, 37 °C. The class given is biochemical.

Assay [2] has as its target T2, hpol ι^1–446 (Homo sapiens, UniProt Q9UNA4).
T2 sequence (Q9UNA4 1-446): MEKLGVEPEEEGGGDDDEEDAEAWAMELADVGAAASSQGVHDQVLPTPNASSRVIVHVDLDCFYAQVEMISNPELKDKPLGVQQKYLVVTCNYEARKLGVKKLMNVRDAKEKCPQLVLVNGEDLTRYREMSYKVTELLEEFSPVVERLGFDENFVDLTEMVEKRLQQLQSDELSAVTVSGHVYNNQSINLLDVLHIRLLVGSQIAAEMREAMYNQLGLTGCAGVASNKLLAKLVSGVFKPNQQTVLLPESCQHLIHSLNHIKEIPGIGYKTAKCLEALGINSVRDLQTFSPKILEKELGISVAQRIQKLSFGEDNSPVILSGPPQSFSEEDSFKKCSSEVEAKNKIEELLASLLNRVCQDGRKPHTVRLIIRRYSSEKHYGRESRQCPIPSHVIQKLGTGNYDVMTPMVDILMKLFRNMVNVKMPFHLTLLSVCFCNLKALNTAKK
In words: polymerase-catalyzed primer extension. The settings on record: read-out: IC50 for inhibition of DNA polymerase activity; all four dNTPs 0.25 mM, MgCl2 5 mM; 20 nM enzyme, 200 nM DNA, 37 °C. The class given is biochemical.

Assay [3] has as its target T3, hpol ι^26–446 (Homo sapiens, UniProt Q9UNA4).
T3 sequence (Q9UNA4 26-446): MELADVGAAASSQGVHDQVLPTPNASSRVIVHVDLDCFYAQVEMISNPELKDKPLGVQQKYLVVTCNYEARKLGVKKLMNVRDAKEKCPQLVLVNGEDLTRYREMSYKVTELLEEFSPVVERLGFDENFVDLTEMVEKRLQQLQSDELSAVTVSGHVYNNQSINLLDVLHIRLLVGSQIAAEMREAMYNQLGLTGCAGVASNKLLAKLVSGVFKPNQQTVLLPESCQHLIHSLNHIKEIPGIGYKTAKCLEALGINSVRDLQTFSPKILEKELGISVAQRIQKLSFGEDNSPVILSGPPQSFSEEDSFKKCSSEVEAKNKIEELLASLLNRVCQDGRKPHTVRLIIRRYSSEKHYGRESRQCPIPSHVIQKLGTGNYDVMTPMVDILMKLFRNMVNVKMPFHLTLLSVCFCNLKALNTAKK
The class given is binding. The settings on record: for Kd: read-out: Kd,DNA (polymerase binding to primer-template DNA). The essentials: (§1)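 Recombinant human polymerase (His/GST-tagged, expressed in E. coli BL21(DE3), tags cleaved) titrated into 2 nM FAM-labelled 13/18-mer primer-template at 25 °C. Buffer: 50 mM HEPES pH 7.5, 10 mM KOAc, 10 mM MgCl₂, 0.1 mM ZnCl₂, 0.1 mM EDTA, 10% DMSO, 0.1 mg/mL BSA. MK886 at 0–250 μM, with DMSO as control. Polarization read at ex 485/em 525 nm. Kd fitted with total DNA held constant.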

Assay [4] deals with T4, hpol κ^19–526 (Homo sapiens, UniProt Q9UBT6).
T4 sequence (Q9UBT6 19-526): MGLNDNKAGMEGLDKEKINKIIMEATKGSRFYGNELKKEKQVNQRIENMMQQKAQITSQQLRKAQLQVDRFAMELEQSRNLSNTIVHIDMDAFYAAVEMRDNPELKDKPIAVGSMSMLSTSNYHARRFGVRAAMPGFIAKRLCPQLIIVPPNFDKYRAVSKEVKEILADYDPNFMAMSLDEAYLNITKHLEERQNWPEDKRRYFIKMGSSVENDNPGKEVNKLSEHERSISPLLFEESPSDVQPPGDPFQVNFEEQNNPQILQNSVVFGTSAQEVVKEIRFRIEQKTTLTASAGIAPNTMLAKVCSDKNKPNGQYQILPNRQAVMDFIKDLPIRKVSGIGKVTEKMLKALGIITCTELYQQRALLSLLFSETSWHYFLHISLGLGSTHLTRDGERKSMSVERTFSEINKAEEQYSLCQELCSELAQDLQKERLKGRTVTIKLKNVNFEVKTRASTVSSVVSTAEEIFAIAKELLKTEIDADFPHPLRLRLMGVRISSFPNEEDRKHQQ
In kind it is binding. Conditions: for Kd: read-out: Kd,DNA (polymerase binding to primer-template DNA). Summed up: as §1

Assay [5] has as its target T3, hpol ι^26–446. Briefly: steady-state single-nucleotide. The class given is biochemical. The settings on record: for kcat: dCTP insertion. Summed up: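 Single dCTP insertion on a FAM-labelled primer-template: 5 nM enzyme, 100 nM DNA. Started with dCTP (10 concentrations, 1–1500 μM) plus 2 mM Mg²⁺. MK886 at 20 nM, 50 nM, 1 μM or 10 μM, or DMSO. Time points quenched with 95% formamide/20 mM EDTA; products resolved on 16% acrylamide/7 M urea gels. Velocities fitted to Michaelis–Menten; kcat and KM taken after enzyme correction.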

The subject of assay [6] is peroxisome proliferator activated receptor alpha (PPARα). Conditions: FLAP-independent inhibition of PPARα; cited from earlier work.

As for `CC(C)c1ccc2c(c1)c(SC(C)(C)C)c(CC(C)(C)C(=O)O)n2Cc1ccc(Cl)cc1` [MK886, 3-[1-(4-chlorobenzyl)-3-t-butyl-thio-5-isoproylindol-2-yl]-2,2-dimethylpropanoic acid], the values for the IC50 in assay [1] and in assay [2] were 45800 ± 8400 nM and 15100 ± 2100 nM, respectively. Moreover, the “change in the affinity for DNA relative to the DMSO control” value in assay [3] (10 μM MK886) is on record as “no observed change”. The “fold increase in the Kd,DNA” value in assay [3] (MK886 at or above 100 μM) is given as above 2 fold. The Kd in assay [3] (100 μM MK886) turned out to be 18.8 ± 2.7 nM; in assay [3] (150 μM MK886) it was 16.4 ± 2.1 nM; in assay [3] (250 μM MK886), 38.8 ± 17.1 nM; in assay [4] (25 μM MK886), 26 ± 9.1 nM; in assay [4] (50 μM MK886) it was 24.1 ± 9.4 nM; in assay [4] (100 μM MK886), 31.3 ± 12.1 nM. Besides, the Kd is 70.4 ± 15.7 nM in assay [4] (150 μM MK886) and 67.9 ± 17.1 nM in assay [4] (250 μM MK886). In addition, the “change in binding affinity for hpol κ relative to that observed for hpol ι^26–446” value in assay [4] (hpol κ vs hpol ι^26–446) was ~ 2 fold. For the same compound, the kcat stood at 0.0233 ± 0.0017 s⁻¹ in assay [5] (0.02 μM MK886), 0.02 ± 0.0017 s⁻¹ in assay [5] (0.05 μM MK886), 0.0267 ± 0.0017 s⁻¹ in assay [5] (1 μM MK886) and 0.025 ± 0.0017 s⁻¹ in assay [5] (10 μM MK886). For the same compound, the “Fold decrease in kcat/KM,dNTP” value in assay [5] (0.02 μM MK886 vs no inhibitor) was 1.5; in assay [5] (0.05 μM MK886 vs no inhibitor) it was 2.1; in assay [5] (1 μM MK886 vs no inhibitor) it was 2.1; in assay [5] (10 μM MK886 vs no inhibitor), 2.8. The “mechanism of inhibition of DNA polymerase activity” value in assay [5] (single-nucleotide insertion, kcat and Km,dNTP both altered) is recorded as “mixed-model of inhibition”. Further, the “concentration at which apoptosis is induced” value in assay [6] is given as “above 10 μM”.
